Data set [1] addresses T1, Free fatty acid receptor 1 (Homo sapiens, UniProt O14842). The experiment in a line: Agonist activity at human FFA1 receptor expressed in CHO cells assessed as increase in intracellular calcium flux at 100 nM by FLIPR assay relative to control. Type of data set: functional, cell-based. Put shortly: (§1)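 CHO cells stably expressing human FFA1 (NM_005303), seeded at 15 K cells/well and grown 16 h at 37 °C, 5% CO2. Calcium flux read by FLIPR Tetra. Response = (A−B)/(C−B)×100, with B vehicle and C 10 μM γ-linolenic acid. Mean of three independent experiments.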

Data set [2] concerns the target T1, Free fatty acid receptor 1. As to the kind of experiment: Agonist activity at human FFA1 receptor expressed in CHO cells assessed as increase in intracellular calcium flux by FLIPR assay. Type of data set: functional, cell-based. In short, it runs like this: as §1
On the technique in general: A change in cytosolic calcium serves as a functional read-out for many receptors and channels.

Data set [3] can be described thus: 1-octanol-phosphate buffer partition coefficient, log D of the compound at 100 uM at pH 7.4 after 24 hrs by shake-flask method. In kind it is physicochemical. Put shortly:
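Test compound at 100 μM final (from 10 mM DMSO stock) in 0.01 M phosphate buffer pH 7.4 and 1-octanol, shaken 700 rpm for 24 h, phases left 1 h to separate. Each phase analysed by HPLC in duplicate at 254 nm. LogD is the octanol/buffer peak-area ratio, corrected with two calibration points per compound per solvent. Three independent experiments.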

The subject of data set [4] is Mus musculus. As to the kind of experiment: Antidiabetic activity in overnight fasted ICR mouse assessed as decrease in blood glucose level at 20 mg/kg, po administered glucose 30 mins post compound treatment measured at 15 to 120 mins by OGTT. In kind it is functional, organism-based. In short, it runs like this:
(§2)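 Male ICR mice, 10 weeks old, fasted 12 h and randomized (n = 6). Compound given orally at 10, 20 or 40 mg/kg in 0.5% CMC, with 30% glucose (3 g/kg) orally 30 min later. Tail blood glucose measured by test strips at −30, 0, 15, 30, 45, 60 and 120 min. Student's t test vs vehicle.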

The test system of data set [5] is Mus musculus. As to the kind of experiment: Antidiabetic activity in overnight fasted STZ-induced type 2 diabetic C57BL/6 mouse model assessed as decrease in blood glucose level at 20 mg/kg, po administered glucose 30 mins post compound treatment measured at 15 to 120 mins by OGTT. In kind it is functional, organism-based. In short, it runs like this: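 Male C57BL/6 mice on 45% fat diet for 4 weeks, then STZ 80 mg/kg ip, then high-fat diet 4 more weeks. Mice with fasting glucose ≥11.1 mmol/L were used, fasted 12 h (n = 6). Oral dose in 0.5% CMC, with 20% glucose (2 g/kg) orally 30 min later. Strip glucose read at −30, 0, 15, 30, 45, 60 and 120 min.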

For data set [6], the system named is Mus musculus. As to the kind of experiment: Toxicity in overnight fasted ICR mouse assessed as hypoglycemia at 15 mg/kg, po measured at 30 to 180 mins. In kind it is organism-based. The conditions noted are these: in vivo. Put shortly: (§3)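 Male ICR mice, 10 weeks old, fasted overnight, in 3 groups (n = 6). Single oral dose in 0.5% CMC. Tail-vein blood glucose measured by strips at 0, 30, 60, 90, 120 and 180 min. Mean ± SEM, Student's t test.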

Data set [7] has as its system Mus musculus. The experiment in a line: Antidiabetic activity in po dosed overnight fasted ICR mouse assessed as decrease in blood glucose level administered glucose 30 mins post compound treatment measured at 15 to 120 mins by OGTT. Type of data set: functional, organism-based. In short, it runs like this:
as §2

Data set [8] concerns Mus musculus. As to the kind of experiment: Toxicity in overnight fasted ICR mouse assessed as hypoglycemia at 40 mg/kg, po measured at 30 to 180 mins. Type of data set: organism-based. The conditions noted are these: in vivo. Put shortly:
as §3

Calls of active or inactive are those of the source. No cut-off for these calls is given here.

T1 sequence (O14842 whole entry): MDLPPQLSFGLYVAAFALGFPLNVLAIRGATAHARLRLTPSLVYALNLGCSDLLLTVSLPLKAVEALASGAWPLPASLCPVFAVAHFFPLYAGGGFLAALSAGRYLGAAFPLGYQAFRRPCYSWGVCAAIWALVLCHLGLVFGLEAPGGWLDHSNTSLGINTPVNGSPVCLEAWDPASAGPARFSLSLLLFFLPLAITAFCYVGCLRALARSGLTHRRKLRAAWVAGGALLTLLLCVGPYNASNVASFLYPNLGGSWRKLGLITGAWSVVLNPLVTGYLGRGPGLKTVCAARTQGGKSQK

With `Cc1cc(OCCOCc2ccccc2)cc(C)c1-c1cccc(COc2ccc(OCC(=O)O)c(F)c2)c1`, the Activity in data set [1] was found to be 23.6%. The EC50 is the concentration at which the effect is half-maximal. In general, logD refers to the decadic logarithm of the distribution of all forms, ionised or not, between an organic phase and buffer at a given pH. Higher therefore signals higher lipophilicity. Consider `COc1cc(C)c(-c2cccc(COc3ccc(OCC(=O)O)c(F)c3)c2)c(C)c1`, for which the Activity in data set [1] is 58.4%. In addition, in data set [2], the EC50 was 0.0497 µM. For the same molecule, the pH-dependent lipophilicity (logD) at 24 h, 100 µM in data set [3] turned out to be 3.2. For `Cc1cc(OCc2cccc(-c3c(C)cc(OCCCS(C)(=O)=O)cc3C)c2)ccc1N(CC(=O)O)C(=O)c1ccccc1`, the Activity in data set [1] worked out at 2.57%. `CC(=O)N(CC(=O)O)c1ccc(OCc2cccc(-c3c(C)cc(OCCCS(C)(=O)=O)cc3C)c2)cc1C`: the Activity in data set [1] stood at 18.4%. In the case of `Cc1cc(OCCCO)cc(C)c1-c1cccc(COc2ccc(OCC(=O)O)c(F)c2)c1`, the Activity in data set [1] stood at 44.4%. The EC50 in data set [2] worked out at 0.11 µM. Besides, the log distribution coefficient (logD) at 24 h, 100 µM in data set [3] stood at 2.73. On to `COCCOc1cc(C)c(-c2cccc(COc3ccc(OCC(=O)O)c(F)c3)c2)c(C)c1`, for which the Activity in data set [1] came out at 48.7%. The concentration for a half-maximal effect (EC50) in data set [2] is 0.104 µM. In data set [3], the logD at 24 h, 100 µM is 3.15.

Turning to `COCCCOc1cc(C)c(-c2cccc(COc3ccc(OCC(=O)O)c(F)c3)c2)c(C)c1`, the Activity in data set [1] is 38%.

As for `Cc1cc(OCC(=O)N2CCOCC2)cc(C)c1-c1cccc(COc2ccc(OCC(=O)O)c(F)c2)c1`, the Activity in data set [1] is 18.4%. With `CCCCOc1cc(C)c(-c2cccc(COc3ccc(OCC(=O)O)c(F)c3)c2)c(C)c1`, the Activity in data set [1] was determined as 41.6%. Consider `Cc1cc(O)cc(C)c1-c1cccc(COc2ccc(OCC(=O)O)c(F)c2)c1`, for which the Activity in data set [1] was found to be 44.3%. In data set [2], the EC50 came to 0.11 µM. In data set [3], this molecule had a log distribution coefficient (logD) at 24 h, 100 µM of 2.37. Molecule `Cc1cc(OCCCS(C)(=O)=O)cc(C)c1-c1cccc(COc2ccc(OCC(=O)O)c(F)c2)c1` yielded a pH-dependent lipophilicity (logD) at 24 h, 100 µM in data set [3] of 1.81. In the case of `Cc1cc(OCC(C)C)cc(C)c1-c1cccc(COc2ccc(OCC(=O)O)c(F)c2)c1`, the Activity in data set [1] stood at 35.2%. In the case of `Cc1cc(OCC(=O)N(C)C)cc(C)c1-c1cccc(COc2ccc(OCC(=O)O)c(F)c2)c1`, the Activity in data set [1] was found to be 13.5%. `Cc1cc(OCCCS(C)(=O)=O)cc(C)c1-c1cccc(COc2ccc3c(c2)OC[C@H]3CC(=O)O)c1` showed a logD at 24 h, 100 µM in data set [3] of 2.43. Besides, the outcome in the data set with Mus musculus [4] and in the data set on Mus musculus [5] was Active. `CCCOc1cc(C)c(-c2cccc(COc3ccc(OCC(=O)O)c(F)c3)c2)c(C)c1`: the Activity in data set [1] came out at 47.9%. The half-maximal effective concentration (EC50) in data set [2] turned out to be 0.106 µM. In data set [3], this molecule registered a logD at 24 h, 100 µM of 3.64.

As for `COc1ccc(Cl)cc1C(=O)NCCc1ccc(S(=O)(=O)NC(=O)NC2CCCCC2)cc1` [GLYBURIDE], in the data set on Mus musculus [6], the Activity entry is given as “Toxic”. Take `Cc1cc(OCCCS(C)(=O)=O)ccc1-c1cccc(COc2ccc(OCC(=O)O)c(F)c2)c1`: the Activity in data set [1] is 61.3%; in the data set with Mus musculus [7], “Dose-dependent effect”; in the data set with Mus musculus [8] it was “Non-toxic”. Besides, the EC50 in data set [2] amounted to 0.0436 µM. Moreover, the log distribution coefficient (logD) at 24 h, 100 µM in data set [3] was 1.63. The result with Mus musculus [5] was Active.

As for `Cc1cc(OCCCS(C)(=O)=O)cc(C)c1-c1cccc(COc2ccc(N(CC(=O)O)C(=O)c3ccoc3)cc2)c1`, the Activity in data set [1] amounted to 28.9%. Regarding `CCOc1cc(C)c(-c2cccc(COc3ccc(OCC(=O)O)c(F)c3)c2)c(C)c1`, in data set [1], the Activity was 53.1%. For the same molecule, the 50% effective concentration (EC50) in data set [2] was 0.0659 µM. In data set [3], this molecule returned a logD at 24 h, 100 µM of 3.48.

Turning to `Cc1cc(OC(C)C)cc(C)c1-c1cccc(COc2ccc(OCC(=O)O)c(F)c2)c1`, the Activity in data set [1] came out at 36.9%. For `CC(=O)N(CC(=O)O)c1ccc(OCc2cccc(-c3c(C)cc(OCCCS(C)(=O)=O)cc3C)c2)cc1`, the Activity in data set [1] is 36.3%. As to `Cc1cc(OCc2ccccc2)cc(C)c1-c1cccc(COc2ccc(OCC(=O)O)c(F)c2)c1`, in data set [1], the Activity was found to be 26.4%.

As for `Cc1cc(OCCCS(C)(=O)=O)cc(C)c1-c1cccc(COc2ccc(N(CC(=O)O)C(=O)c3ccccc3)cc2)c1`, the Activity in data set [1] is 23.5%.
